According to article PMC3027307 (Biochemistry, 2010):

The compounds below were run against P450-SS9 (cytochrome P450 from Photobacterium profundum strain SS9) (Photobacterium profundum, UniProt Q6LGK6) (assay: absorbance).
Assay type: binding
Method in brief: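 Enzyme at 0.8-1.8 μM was titrated with fatty acids or derivatives, added from 30-140 mM acetone stocks, at 25 °C with stirring in 0.1 M Na-Hepes pH 7.4 with 0.5 mM EDTA. Absorbance spectra were PCA/SVD-resolved into high-spin, low-spin and P420 standards. Kd came from a tight-binding (square-root) equation fit.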
With CCCCC/C=C\C/C=C\C/C=C\C/C=C\CCCC(=O)O [arachidonic acid] the Kd was 19.2 ± 4.2 µM. For CCCCC/C=C\C/C=C\C/C=C\C/C=C\CCCC(=O)NCC(=O)O [arachidonoyl glycine], the Kd was 16.7 ± 0.1 µM. CCCCCCCCCCCCCC(=O)O [myristic acid] gave a Kd of 0.97 ± 0.42 µM. CCCCCCCC/C=C\CCCCCCCC(=O)NCC(=O)O [oleoyl glycine] showed a Kd of 49.5 ± 30 µM. CCCCCCCCCCCCCCCC(=O)O [palmitic acid] was tested, and the Kd was 24.3 ± 8.2 µM.
